Experimental data as given in PMC2729689 (Hypertension, 2009).
“Also recorded” adds a separate entry of the source. Where no end group is shown, it is not given here.

Key:
[1] = target: GC-C (GC-C-expressing T84 cell line) (Homo sapiens, UniProt P25092); assay: T84 cell-based cyclic GMP bioassay
Method in brief: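 Test peptide diluted into bioassay medium (1 mM IBMX, 137 mM NaCl, 5.4 mM KCl, 1.3 mM CaCl2, 1.0 mM MgSO4, 4.2 mM NaHCO3, phosphates, phenol red, 10 mM HEPES), pH readjusted to 7.0 if required, then applied to T84 cells for 30 min. Cells lysed; cyclic GMP measured by radioimmunoassay. Concentration-response data fitted with the log(agonist) vs response equation.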

[2] = test system: anesthetized rats (male Sprague Dawley); assay: Urinary sodium excretion; type: in vivo, rat
[3] = rat, mouse, and opossum forms; 37° C and neutral pH; cited from earlier work
[4] = test system: kidney; details: cited from earlier work
[5] = test system: GC-C knockout mouse intestine; details: cited from earlier work
[6] = test system: GC-C knockout mouse kidneys; details: cited from earlier work
[7] = test system: chymotrypsin-like activity in the kidney; details: cited from earlier work

Chain of GC-C (GC-C-expressing T84 cell line) (P25092 24-1073): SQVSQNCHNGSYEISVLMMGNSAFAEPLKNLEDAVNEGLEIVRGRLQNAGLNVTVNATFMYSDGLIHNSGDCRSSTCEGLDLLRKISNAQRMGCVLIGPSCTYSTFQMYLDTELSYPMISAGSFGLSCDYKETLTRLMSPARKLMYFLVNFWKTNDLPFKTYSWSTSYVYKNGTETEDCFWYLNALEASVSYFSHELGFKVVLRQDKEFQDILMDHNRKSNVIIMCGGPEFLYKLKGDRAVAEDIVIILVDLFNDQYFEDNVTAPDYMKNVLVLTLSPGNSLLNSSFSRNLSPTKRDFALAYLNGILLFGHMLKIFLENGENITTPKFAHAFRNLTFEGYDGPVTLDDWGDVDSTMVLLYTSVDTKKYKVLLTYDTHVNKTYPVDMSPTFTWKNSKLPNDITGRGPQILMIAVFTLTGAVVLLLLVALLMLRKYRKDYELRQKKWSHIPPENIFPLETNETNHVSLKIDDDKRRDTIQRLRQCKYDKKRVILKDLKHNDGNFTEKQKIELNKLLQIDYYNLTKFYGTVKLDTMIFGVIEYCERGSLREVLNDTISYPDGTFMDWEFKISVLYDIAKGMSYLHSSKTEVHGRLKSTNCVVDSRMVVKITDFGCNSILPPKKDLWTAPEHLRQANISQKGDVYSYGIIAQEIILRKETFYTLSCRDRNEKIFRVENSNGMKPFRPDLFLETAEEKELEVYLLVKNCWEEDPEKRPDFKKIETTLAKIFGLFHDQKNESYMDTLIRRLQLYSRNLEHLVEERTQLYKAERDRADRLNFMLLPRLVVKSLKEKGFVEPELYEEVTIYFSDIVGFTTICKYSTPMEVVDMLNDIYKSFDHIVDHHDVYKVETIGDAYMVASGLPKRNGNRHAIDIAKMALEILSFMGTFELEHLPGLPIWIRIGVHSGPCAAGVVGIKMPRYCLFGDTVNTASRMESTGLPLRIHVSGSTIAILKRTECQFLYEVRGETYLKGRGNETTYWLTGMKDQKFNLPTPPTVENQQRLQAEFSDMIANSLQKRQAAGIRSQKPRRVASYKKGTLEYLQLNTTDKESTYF

Substance: CCELCCNPACTGCY (also: bicyclic or more (positions not given here)) [ST-core]
- EC50 for cyclic GMP stimulation relative to huUgnA (fold lower) ([1]; T84 cells, no reference or data printed): about 10 fold
- pharmacological profile of GC-C-mediated responses (rank order) ([1]; described as well-established): ST core > huUgnA >> huUgnB, with all three peptides acting as pure agonists
- natriuretic effect compared with huUgnA ([2]; iv infusion, cumulative 3 hour, Figure 6b, words): the maximal natriuresis elicited by ST-core was slightly less and the response was shifted to the right; also recorded: right-shifted, but otherwise quite similar to those evoked by huUgnA
- pharmacological profile of the renal responses (rank order) ([2]; rat, in vivo): huUgnB ≥ huUgnA ≈ ST core, with physiological antagonism by huUgnA at high concentration

Substance: uroguanylin (NDDCELCVNVACTGCL; ends and bridges not checked; cysteine pairing not given here; UniProt Q16661 97-112, looked up) [Ugn]
- rate of interconversion of the two conformations [3]: 1–2 cycles per sec
- natriuretic, kaliuretic, diuretic effect ([4]; every preparation that has been examined): natriuretic, kaliuretic, and diuretic in every preparation that has been examined
- natriuretic potency, Ugn versus Gn ([4]; words): a more potent natriuretic factor than Gn

Substance: rat Ugn: rat form of uroguanylin; A and B forms interconvert rapidly (TDECELCINVACTGC; not fully specified (bridges); ends and bridges not checked; UniProt P70668 92-106, looked up)
- secretory response from the intestine [5]: only small, residual secretory responses
- natriuretic response from the kidneys [6]: apparently full natriuretic responses

Substance: guanylin (PGTCEICAYAACTGC; ends and bridges not checked; cysteine pairing not given here; UniProt Q02747 101-115, looked up) [Gn]
- rate of interconversion of the two conformations [3]: 1–2 cycles per sec
- kaliuretic activity, Gn versus Ugn ([4]; words): more kaliuretic than Ugn
- susceptibility to proteolytic digestion ([7]; chymotrypsin-like activity in the kidney): susceptible to proteolytic digestion
- detectability in urine [7]: undetectable in urine
